Results reported in ChEMBL document CHEMBL3392999 (J Med Chem, 2014).
The source made the active and inactive calls. No cut-off for these calls is given here.

Experiments:
[1] = Selectivity ratio of IC50 for human HEK293 cells to IC50 for human MCF7 cells; format: ADME, cell-based; settings: HEK293 cells versus MCF7 cells, read-out: Ratio IC50
Method in brief: (§1)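 HT-29, MCF-7 and HEK293 cells were grown in DMEM (1 g/L glucose, 2 mM glutamine, antibiotics, amphotericin, 10% FBS). Serial dilutions of compound in DMSO were added to 5 x 10^3 cells/well for 3 days at 37 °C, 5% CO2. MTT was then added for 4 h, formazan was dissolved in 0.04 N HCl/2-propanol and read at 550 nm, in triplicate. IC50 is the 50% growth inhibition. The ratios are HEK293 IC50 over HT-29 or MCF-7 IC50.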

HT-29 = test: Cytotoxicity against human HT-29 cells after 3 days by MTT assay; format: functional, cell-based; settings: HT-29, 72 h; method in brief: as §1
MCF7 = test: Cytotoxicity against human MCF7 cells after 3 days by MTT assay; format: functional, cell-based; settings: MCF7, 72 h; method in brief: as §1
HEK293 = test: Cytotoxicity against human HEK293 cells after 3 days by MTT assay; format: cell-based; settings: HEK293, 72 h; method in brief: as §1
[2] = Selectivity ratio of IC50 for human HEK293 cells to IC50 for human HT29 cells; format: ADME, cell-based; settings: HEK293 cells versus HT29 cells, read-out: Ratio IC50; method in brief: as §1
[3] = Depolymerization of microtubule cytoskeleton in human A549 cells assessed as aberrant mitosis at 10 uM after 24 hrs by hoechst 33342-based fluorescence microscopy; format: cell-based
Method in brief: (§2)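 A549 cells were cultured overnight on 12 mm round coverslips, then incubated 24 h with ligand or DMSO vehicle. Cells were permeabilized with Triton X-100 and fixed with 3.7% formaldehyde. Microtubules were stained with DM1A anti-α-tubulin monoclonal antibody and DNA with Hoechst 33342, then examined by epifluorescence microscopy with a cooled CCD camera.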

[4] = Depolymerization of microtubule cytoskeleton in human A549 cells assessed as DNA forming a ball without microtubules at 10 uM after 24 hrs by hoechst 33342-based fluorescence microscopy; format: cell-based; method in brief: as §2
Tubulin (Homo sapiens) [5] = molecular target: T1, Tubulin (Homo sapiens) (UniProt P68371+Q9H4B7+P0DPH7+P68366+Q13509+Q71U36+P04350+Q3ZCM7+P07437+P68363+Q9BQE3+Q6PEY2+Q13885+Q9BVA1+Q9BUF5); test: Inhibition of purified tubulin (unknown origin) assessed as critical concentration of tubulin required to produce assembly at 25 uM after 30 mins by spectrophotometry; format: protein-complex assay
Method in brief: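 Calf-brain tubulin (20 µM) was incubated 30 min at 37 °C in glycerol assembly buffer (3.4 M glycerol, 10 mM sodium phosphate, 1 mM EGTA, 1 mM GTP, pH 6.5) with ligand at varying concentrations or DMSO vehicle. The critical concentration for assembly was then calculated from the processed samples. Values are averages of replicate measurements.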

Tubulin (Homo sapiens) [6] = molecular target: T1, Tubulin (Homo sapiens); test: Inhibition of purified tubulin (unknown origin) assessed as concentration of compound in dichloromethane solvent at 30 uM after 1 hr; format: protein-complex assay
Method in brief: (§3)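 In one set, mixtures stood 1 h at 37 °C and were extracted with dichloromethane. In another, microtubules were allowed to assemble and were ultracentrifuged, and the supernatant and pellet were extracted separately. Ligand in each extract was quantified against a 30 µM tubulin-free reference.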

Tubulin (Homo sapiens) [7] = molecular target: T1, Tubulin (Homo sapiens); test: Inhibition of purified tubulin (unknown origin) assessed as concentration of compound in pellet solution at 30 uM after 1 hr; format: protein-complex assay; method in brief: as §3
[8] = Resistance factor, ratio of IC50 for human A2780AD cells to IC50 for human A2780 cells; format: functional, A2780 ADR
Method in brief: (§4)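 Ovarian carcinoma A2780 and its P-glycoprotein-overexpressing MDR subline A2780AD were cultured in RPMI 1640 with 10% FCS, glutamine, antibiotics and 0.25 units/mL bovine insulin. Cytotoxicity was measured by a modified MTT assay. IC50 is 50% growth inhibition, averaged over three measurements. The resistance factor is A2780AD IC50 divided by A2780 IC50.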

A549 [9] = test: Cell cycle arrest at G2/M phase in human A549 cells at 5 to 10 uM after 20 hrs; format: functional
Method in brief: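 A549 cells (RPMI 1640, 10% FCS, glutamine, antibiotics) were exposed to ligand or DMSO vehicle for 20 h. They were then fixed, RNase-treated and stained with propidium iodide. DNA content was measured by flow cytometry, and G2/M accumulation was read at the lowest concentration giving maximal arrest.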

[10] = Depolymerization of microtubule cytoskeleton in human A549 cells assessed as DNA forming a ball without microtubules at 5 uM after 24 hrs by hoechst 33342-based fluorescence microscopy; format: cell-based; method in brief: as §2
A2780 = test: Cytotoxicity against human A2780 cells after 24 hrs by MTT assay; format: functional, cell-based; settings: A2780, 24 h
[11] = Depolymerization of microtubule cytoskeleton in human A549 cells at 5 uM after 24 hrs by hoechst 33342-based fluorescence microscopy; format: cell-based; method in brief: as §2
Tubulin (Homo sapiens) [12] = molecular target: T1, Tubulin (Homo sapiens); test: Inhibition of purified tubulin (unknown origin) assessed as concentration of compound in supernatant solution at 30 uM after 1 hr; format: protein-complex assay; method in brief: as §3
[13] = Depolymerization of microtubule cytoskeleton in human A549 cells assessed as aberrant mitosis at 5 uM after 24 hrs by hoechst 33342-based fluorescence microscopy; format: cell-based; method in brief: as §2
[14] = Cytotoxicity against human A2780AD cells after 24 hrs by MTT assay; format: functional, cell-based; settings: A2780 ADR; method in brief: as §4
[15] = Depolymerization of microtubule cytoskeleton in human A549 cells assessed as aberrant mitosis at 50 nM after 24 hrs by hoechst 33342-based fluorescence microscopy; format: cell-based
Method in brief: (§5)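 A549 cells grown overnight on 12 mm round coverslips, then 24 h with compound or DMSO vehicle. Cells permeabilized with Triton X100 and fixed in 3.7% formaldehyde. Microtubules stained with DM1A α-tubulin monoclonal antibody, DNA with Hoechst 33342. Examined by epifluorescence microscopy with cooled CCD imaging; mitotic spindles inspected.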

[16] = Depolymerization of microtubule cytoskeleton in human A549 cells at 50 nM after 24 hrs by hoechst 33342-based fluorescence microscopy; format: cell-based; method in brief: as §5
[17] = Depolymerization of microtubule cytoskeleton in human A549 cells assessed as DNA forming a ball without microtubules at 50 nM after 24 hrs by hoechst 33342-based fluorescence microscopy; format: cell-based; method in brief: as §5
A549 [18] = test: Cell cycle arrest at G2/M phase in human A549 cells at 50 nM after 20 hrs; format: functional, cell-based
Method in brief: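 A549 human lung carcinoma cells in RPMI 1640 with 10% FCS, glutamine and antibiotics, exposed for 20 h to compound or DMSO vehicle. Cells were fixed, RNase-treated and stained with propidium iodide. DNA content was measured by flow cytometry to give G2/M fraction.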

[19] = Depolymerization of microtubule cytoskeleton in human A549 cells at 1 uM after 24 hrs by hoechst 33342-based fluorescence microscopy; format: cell-based; method in brief: as §2

SMILES | selectivity ratio [1] | IC50 (HT-29) [nM] | IC50 (MCF7) [nM] | IC50 (HEK293) [nM] | selectivity ratio [2] | Activity (Tubulin (Homo sapiens) [5]) [µM] | IC50 [14] [nM] | also measured
COc1cc2c(c(OC)c1OC)-c1ccc(OC)c(=O)cc1[C@@H](NC(=O)CCCCCCCCCCCCCCC(=O)OCCCCC[C@@H]1CC=CC(=O)O1)CC2 | 0.7 | 8000 | 600 | 440 | < 0.1 |  |  | 
COc1cc2c(c(OC)c1OC)-c1ccc(OC)c(=O)cc1[C@@H](NC(=O)CCCCCCCCCCC(=O)OCCCCC[C@@H]1CC=CC(=O)O1)CC2 | 4.2 | 18000 | 330 | 1400 | < 0.1 | 6.3 | 26500 | Activity [3]: Active; Activity [4]: Active; Activity (Tubulin (Homo sapiens) [6]): 6.9 µM; Activity (Tubulin (Homo sapiens) [7]): 5.7 µM; Ratio IC50 [8]: 110; Activity (A549 [9]): >80%; Activity [10]: Active; IC50 (A2780): 240 nM; Activity [11]: Active; Activity (Tubulin (Homo sapiens) [12]): 2 µM; Activity [13]: Active
COc1cc2c(c(OC)c1OC)-c1ccc(OC)c(=O)cc1[C@@H](NC(=O)CCCCCCCCCCC(=O)OCCCCC[C@H]1CC=CC(=O)O1)CC2 | 80 | 40000 | 300 | 24000 | 0.6 |  |  | 
COc1cc2c(c(OC)c1OC)-c1ccc(OC)c(=O)cc1[C@@H](NC(C)=O)CC2 [COLCHICINE] |  | 50 |  | 5 |  |  | 306 | Activity [15]: Active; Activity [16]: Active; Activity [17]: Active; Activity (A549 [18]): Active
COc1cc2c(c(OC)c1OC)-c1ccc(OC)c(=O)cc1[C@@H](NC(=O)CCCCCCCCCCCCCCC(=O)OCCCCC[C@H]1CC=CC(=O)O1)CC2 | 1 | 30000 | 500 | 500 | < 0.1 |  |  | 
COc1cc2c(c(OC)c1OC)-c1ccc(OC)c(=O)cc1[C@@H](NC(=O)CCCC(=O)OCCCCC[C@H]1CC=CC(=O)O1)CC2 | < 0.1 | 65000 | 19000 | 400 | < 0.1 |  |  | 
CC(=O)O[C@@]12CO[C@@H]1C[C@H](O)[C@@]1(C)C(=O)[C@H](O)C3=C(C)[C@@H](OC(=O)[C@H](O)[C@@H](NC(=O)OC(C)(C)C)c4ccccc4)C[C@@](O)([C@@H](OC(=O)c4ccccc4)[C@H]21)C3(C)C |  |  |  |  |  | 0.9 |  | 
COc1cc2c(c(OC)c1OC)-c1ccc(OC)c(=O)cc1[C@@H](NC(=O)CCCC(=O)OCCCCC[C@@H]1CC=CC(=O)O1)CC2 | 8.7 | 21000 | 700 | 6000 | 0.3 | 6.6 | 59000 | Activity [3]: Active; Activity [4]: Active; Activity (Tubulin (Homo sapiens) [6]): 21.7 µM; Activity [19]: Active; Activity (Tubulin (Homo sapiens) [7]): 5.7 µM; Ratio IC50 [8]: 118; Activity (A549 [9]): >80%; Activity [10]: Active; IC50 (A2780): 500 nM; Activity (Tubulin (Homo sapiens) [12]): 18.1 µM; Activity [13]: Active
COc1cc2c(c(OC)c1OC)-c1ccc(OC)c(=O)cc1[C@@H](NC(=O)CCCCCCC(=O)OCCCCC[C@@H]1CC=CC(=O)O1)CC2 | > 100 | 20000 | 290 | 33000 | 1.6 |  |  | 
C/C=C/C[C@H](C)[C@@H](OC)[C@@H](C)[C@H](O)C[C@H]1OC(=O)C=C[C@H]1CC [PIRONETIN] | 2.8 |  |  |  | 2.6 | > 15 | 25 | Ratio IC50 [8]: 3; IC50 (A2780): 8 nM
COc1cc2c(c(OC)c1OC)-c1ccc(OC)c(=O)cc1[C@@H](NC(=O)CCCCCCC(=O)OCCCCC[C@H]1CC=CC(=O)O1)CC2 | < 0.1 | 40000 | 12000 | 700 | < 0.1 |  |  | 
